# Screening results (PubChem)
# Lmaj promast: Leishmania major promastigote growth inhibition. Leishmania major promastigotes, resazurin fluorescence viability. actives 9% (n = 200,000). inhibition, % at 10 µM. AID 1063;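 note: promastigotes grown with compound for 44 hours at 28 °C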
# ABCG2 block: human ABCG2 inhibition, ABCB1 as counter-screen; IgMXP3 cells, JC-1 efflux, flow cytometry; inhibition, % at 6.6 µM; actives 0.1% (n = 190,000);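 active = inhibition above 80%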;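 note: 0% = DMSO and 100% = nicardipine control wells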
# Target sequence (Q9UNQ0 whole entry, looked up): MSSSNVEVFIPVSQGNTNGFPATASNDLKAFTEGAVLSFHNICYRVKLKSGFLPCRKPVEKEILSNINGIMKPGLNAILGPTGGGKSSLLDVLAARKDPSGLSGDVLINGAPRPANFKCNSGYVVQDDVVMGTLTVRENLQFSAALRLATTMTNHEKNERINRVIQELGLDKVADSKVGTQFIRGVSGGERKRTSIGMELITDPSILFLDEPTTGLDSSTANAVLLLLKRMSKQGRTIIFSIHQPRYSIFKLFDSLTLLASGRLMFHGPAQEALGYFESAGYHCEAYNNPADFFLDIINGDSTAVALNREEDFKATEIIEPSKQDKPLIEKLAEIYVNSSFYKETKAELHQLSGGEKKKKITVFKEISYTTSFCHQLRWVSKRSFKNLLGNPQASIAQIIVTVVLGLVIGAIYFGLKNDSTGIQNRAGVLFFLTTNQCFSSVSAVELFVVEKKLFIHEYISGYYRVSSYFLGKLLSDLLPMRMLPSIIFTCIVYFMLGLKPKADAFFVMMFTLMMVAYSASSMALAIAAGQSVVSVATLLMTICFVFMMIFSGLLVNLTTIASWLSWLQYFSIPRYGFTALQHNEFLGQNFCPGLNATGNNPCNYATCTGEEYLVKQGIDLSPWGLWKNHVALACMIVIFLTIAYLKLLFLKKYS
#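 Read-out basis: Efflux inhibition in percent versus controls | Test system: ABCG2 IgMXP3 and barcoded ABCB1 CCRF-Adr cell mix | Quantity: 3 million cells/mL in well | Schedule: 10 min at 25 °C | Control set: Nicardipine as high control, DMSO as low control | Reagent: JC-1 as fluorescent efflux pump substrate | Signal: Flow cytometry of retained JC-1 fluorescence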
# ABCB1 inh: blocks JC-1 efflux by human ABCB1 transporter. CCRF-Adr cells, flow cytometry. inhibition, % at 6.6 µM. actives 0.067% (n = 190,000). AID 1326; in the data active = inhibition above about 40%;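 note: 0% = vehicle and 100% = reference inhibitor; higher value means more JC-1 retained so stronger ABCB1 efflux block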
# GSH fluor: GSH bead compound fluorescence profile; GSH beads flow cytometry, compound fluorescence 488/530 nm; active compounds read high; fluorescence (KMESF) at 10 µM; actives 0.25% (n = 190,000); in the data active = fluorescence above about 89;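 note: glutathione beads carrying GST-tagged Bcl family fusion proteins plus one bare bead set; values are compound well signal with DMSO vehicle wells as background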
# Avidin fluor: compound fluoresces at 488/530 nm on avidin beads; compound fluorescence 488/530 nm, flow cytometry; active compounds read high; fluorescence (KMESF) at 10 µM; actives 0.38% (n = 220,000); AID 1775; in the data active = fluorescence above about 47
# PKD1 inh: inhibitors of human PKD1 kinase; Q15139; PKD1 kinase fluorescence polarization assay; inhibition, % (test concentration not listed); actives 0.056% (n = 200,000)
# * = called active by the depositor; / = no result given. The entries come from a sample that favours hits as a whole. Cut-off read from the data, not from the text of the source, unless noted: active = inhibition above about 50%; inactive = the rest.
SMILES,Lmaj promast,ABCG2 block,ABCB1 inh,GSH fluor,Avidin fluor,PKD1 inh
COc1ccc(C(=O)NNc2ccccc2)cc1OC,56*,0,0,43,12,5
COc1ccc2nc(NC(=O)CSc3nc(SC)ns3)sc2c1,12,-5,-1,12,11,-12
O=C(NC(=S)NCCCN1CCOCC1)c1cccc2ccccc12,78*,0,0,16,9,-2
CCN(CC)S(=O)(=O)c1cccc(NC(=O)c2ccccc2Br)c1,-3,0,0,13,10,-4
O=C(NC1CCC(c2ccccc2)CC1)c1cccnc1 (configuration not stated),-5,1,0,19,7,-3
CC(C)(C)C(=O)COc1ccccc1[N+](=O)[O-],26,-2,0,12,21,-7
COc1ccc(C(CNC(=O)C2CC(=O)N(Cc3ccc(C)cc3)C2)N(C)C)cc1 (configuration not stated),4,12,-1,34,12,4
COc1ccc(/C=C\C(=O)c2c(O)ccc3c(C)cc(=O)oc23)cc1OC,100*,5,1,24,12,-4
O=C1CC(N2CCN(Cc3ccc4c(c3)OCO4)CC2)C(=O)N1CCc1ccccc1 (configuration not stated),87*,1,0,6,13,-1
Cc1ccc(C(c2c(C)[nH][nH]c2=O)c2c(C)[nH][nH]c2=O)cc1[N+](=O)[O-],58*,0,0,20,13,-10
O=C(Cc1ccccc1[N+](=O)[O-])NCCCN1CCOCC1,0,9,1,15,14,2
CCOc1cccc(CNCCO)c1OCc1ccc(Cl)cc1,10,1,0,32,13,-5
O=C(Nc1cccc(Cl)c1)c1ccc(NCCCN2CCOCC2)c([N+](=O)[O-])c1,99*,44,2,16,16,2
O=c1cc2c(=O)oc3cc(O)c(O)oc3c2c(O)c1O,/,/,/,/,6,/
O=C1C(Cl)=C(N2CCN(c3ccccc3[N+](=O)[O-])CC2)C(=O)c2ccccc21,100*,-3,0,6,4,-13
O=C1C2C3C=CC(C4CC34)C2C(=O)N1/N=C/c1ccc([N+](=O)[O-])o1 (configuration not stated),99*,41,1,14,9,-3
N#Cc1ccccc1S(=O)(=O)Nc1ccc2c(c1)C(=O)OC2,/,/,/,/,7,/
Cc1c(Nc2cc(N3CCOCC3)c3nonc3c2[N+](=O)[O-])c(=O)n(-c2ccccc2)n1C,5,2,-1,16,10,-4
C=CCOc1cccc(C2C(C(=O)c3ccco3)=C(O)C(=O)N2CCN(CC)CC)c1 (configuration not stated),-5,1,1,11,/,-11
COc1ccc(S(=O)(=O)N2CCCCC2)cc1NC(=O)CSc1nccn1C,99*,5,1,28,9,-3
O=C(N/N=C/c1ccccc1)c1n[nH]c2c1CCCC2,16,6,0,13,12,-6
O=C(CN1CCCCC1)N=Nc1c(O)[nH]c2ccccc12,8,8,1,10,3,3
N#C/C(=C/c1ccc(-c2ccc(Br)cc2)o1)C(=O)NC1CCCCC1,81*,-3,0,8,15,-2
O=C(C(NS(=O)(=O)c1cccs1)c1ccccc1)N1CCN(c2ccccc2F)CC1 (configuration not stated),7,1,1,11,17,-5
CCn1cc(C(=O)Nc2ccc3c(c2)OCCO3)c2cc(OC)c(OC)cc2c1=O,51*,-1,-2,20,4,-7
SMILES,Lmaj promast,ABCG2 block,ABCB1 inh,GSH fluor,Avidin fluor,PKD1 inh
CC(C)(C)c1nnc(N/N=C/c2ccccc2)n(N)c1=O,-5,0,0,6,4,-4
O=C(Nc1ccc(CN2CCCCC2)cc1)c1cccc(F)c1,-1,7,0,19,9,-1
CCN(CC)CCC(=O)c1ccc(F)cc1,80*,1,0,11,10,-6
CCOC(=O)C1CCN(Cc2cnc(Oc3ccc(OC)cc3)s2)CC1,93*,1,0,12,22,-9
COc1ccc(OC)c(Nc2cc(C)nc3ccccc23)c1,71*,29,0,13,13,-7
O=C1OC(c2ccc(F)cc2)=C/C1=C\c1ccc([N+](=O)[O-])o1,100*,2,0,20,26,-2
S=C(Nc1ccccc1Oc1ccccc1)Nc1cccc(Cl)c1Cl,14,-4,0,12,6,-3
NC(=S)NNc1cccc2cccnc12,-2,0,0,8,11,-1
CC1CC(=O)N(CC(=O)N2CCCC2)c2ccccc2S1 (configuration not stated),-5,2,0,12,10,18
CC(c1nccs1)N(C)C(=O)CCc1nnc(Cc2c[nH]c3ccccc23)o1 (configuration not stated),-3,1,0,50,6,-3
Nc1ccc(N2CCN(c3cccc(Cl)c3)CC2)cc1,89*,5,0,7,1,-3
N=c1n(Cc2ccccc2)c2ccccc2n1Cc1ccccc1,99*,2,0,10,6,4
Cc1ccc(S(=O)(=O)N2CCOCC2)cc1C(=O)OCC(=O)Nc1ccc2c(c1)OCO2,9,0,0,17,19,4
O=C(Nc1nc2ccccc2n1Cc1ccc(Cl)cc1)c1ccco1,14,4,1,7,14,-15
C/C(=N\NC(=O)c1ccc(Br)cc1)c1cccc(NC(=O)c2cccnc2)c1,3,2,0,14,12,-5
Cc1ccc(S(=O)(=O)N2CCN(C3CCC(c4ccccc4)CC3)CC2)cc1 (configuration not stated),96*,-7,-5,12,9,-16
Cc1ccc(N2C(S)=C(C#N)C(=O)NC2c2cccs2)cc1 (configuration not stated),61*,-8,-1,10,6,-5
CCOC(=O)N1CCN(CCC(=O)Nc2ccc(OC)cc2)CC1,1,0,0,36,13,-3
Nn1c(SCC(=O)Nc2cc(S(=O)(=O)N3CCOCC3)ccc2Cl)nnc1-c1cccnc1,0,-2,0,13,12,-8
O=C(Nc1ccccc1-c1nc2ccccc2s1)c1ccc(Br)o1,-1,0,0,7,9,-5
COc1cccc(/C=N/NC(=O)NC2CCCCC2)c1O,/,/,/,/,3,/
COc1cnc(-c2ccccn2)nc1Oc1c(C)cccc1C,72*,4,0,15,11,-5
COc1ccc(C(C(=O)NC2CCCCC2)N(C(=O)CCl)c2ccc(OC)cc2)cc1 (configuration not stated),93*,3,1,8,12,1
Nc1cc(=O)[nH]c(SCC(=O)Nc2ncc(C(F)(F)F)cc2Cl)n1,0,1,1,15,10,-2
CCCNC(=O)c1ccccc1NC(=O)CN(c1ccccc1)S(=O)(=O)N(C)C,-1,4,1,18,9,-8
CC1(C)CC(=O)C(=Cc2cn(-c3ccccc3)nc2-c2ccc(Cl)cc2)C(=O)C1,69*,0,0,18,9,-10
COCCNCC(=O)Nc1nc(C)cs1,2,7,9,17,13,2
